Measurements taken from ChEMBL document CHEMBL3352115, “Discovery of APD334: Design of a Clinical Stage Functional Antagonist of the Sphingosine-1-phosphate-1 Receptor” (ACS Med Chem Lett, 2014).
Active and inactive are the calls of the source. The rule behind the calls is not given here.

What was measured:
[1] = Protein binding in rat plasma; format: ADME, cell-free; conditions: read-out: PPB (converted)
Mus musculus = assay: Prevention of onset and severity of disease in C57Bl/6 mouse experimental autoimmune encephalomyelitis model of multiple sclerosis at 0.3 to 3 mg/kg dosed once daily beginning on day 3 and continued to day 25; format: functional, organism-based
In short: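 Female C57Bl/6 mice immunized with MOG35–55 as autoantigen; oral dosing once daily from day 3 to day 25 in 0.5% methylcellulose vehicle; clinical scores followed beyond end of dosing.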

Rattus norvegicus [2] = assay: Improvement histological parameters of knee and ankles in Lewis rat collagen-induced arthritis model at 1 mg/kg, po qd measured on day 17; format: functional, organism-based; design: dose 1 mg/kg; conditions: Ankle/Knee
[3] = Protein binding in human plasma; format: ADME, cell-free; conditions: read-out: PPB (converted)
Rattus norvegicus [4] = assay: Reduction in peripheral lymphocyte count in orally dosed rat measured after 24 hrs; format: ADME, organism-based
[5] = Ratio of drug level in brain to plasma of Sprague-Dawley rat at 14.5 ug/hr/kg dosed as constant infusion measured after 48 hrs; format: ADME, organism-based; conditions: iv, read-out: BPR
In short: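 Male Sprague–Dawley rats given 48 h constant infusion at 14.5 μg/h/kg; brain and plasma concentrations measured at 48 h to give B/P ratio.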

[6] = Systemic clearance in rat at 1 mg/kg, iv; format: ADME, organism-based; design: dose 1 mg/kg, route intravenous; conditions: in vivo
[7] = Elimination half life in mouse at 1 mg/kg, po; format: ADME, organism-based; design: dose 1 mg/kg, route oral; conditions: in vivo, read-out: beta t1/2 (converted)
In short: (§1)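 Preclinical iv/po PK; amorphous free acid dosed orally as a suspension in 0.5% methyl cellulose; clearance and Vss from intravenous administration.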

[8] = Half life in rat liver microsomes; format: ADME
In short: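 Stability on incubation with liver microsomes of each species; half-life reported.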

[9] = AUC (0 to infinity) in monkey at 1 mg/kg, iv or 3 mg/kg, po; format: ADME, organism-based, Macaca mulatta; conditions: rhesus monkey, plasma; in short: as §1
[10] = Drug level in Sprague-Dawley rat plasma at 14.5 ug/hr/kg dosed as constant infusion measured after 48 hrs; format: ADME, organism-based; conditions: iv
In short: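 Male Sprague–Dawley rats given constant infusion at 14.5 μg/h/kg for 48 h; brain and plasma concentrations measured at 48 h.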

Canis familiaris = assay: Effect on ECG parameters in telemeterized dog up to 40 mg/kg; format: ADME, organism-based, Canis lupus familiaris; design: dose 40 mg/kg; conditions: in vivo
In short: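 Telemeterized dogs dosed at levels up to 40 mg/kg; pulse pressure, heart rate, body temperature and ECG parameters monitored.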

Rattus norvegicus [11] = assay: Induction of body weight regain in Lewis rat collagen-induced arthritis model at 1 mg/kg, po qd measured on day 17 (reference value: 160.3 +/- 2.3 g); format: functional

## O=C(O)C[C@H]1CCc2c1[nH]c1ccc(OCc3ccc(C4CCCC4)c(C(F)(F)F)c3)cc21 [ETRASIMOD]
[1]
  fraction unbound: 0.02
Mus musculus
  Activity: Active
Rattus norvegicus [2]
  Activity: Active
[3]
  fraction unbound: 0.022
Rattus norvegicus [4]
  IC50: 51 nM
[5]
  Kp at 48 h: 1.9
[6]
  clearance: 2.42 mL/min/kg
[7]
  half-life: 12.3 h
[8]
  half-life: > 1 h
[9]
  AUC(0-inf): 23100 ng·h/mL
[10]
  concentration at 48 h: 110 nM
Canis familiaris
  Activity: Non-toxic
Rattus norvegicus [11]
  Activity: 178.6 g
